According to ChEMBL document CHEMBL1649147, “Antistaphylococcal activity of dihydrophthalazine antifolates, a family of novel antibacterial drugs” (2009):
In brackets after ≈: the same amount, converted by molar mass.

Columns and labels:
[1] = test system: Staphylococcus epidermidis; assay: Antibacterial activity against methicillin-susceptible coagulase-negative Staphylococcus epidermidis 051 after 50 passages by agar dilution method; assay type: functional
How it was run: (§1)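 Daily serial passage for up to 50 days at 35°C for 24 h in 1 ml MHB. Each transfer used 10 µl from the tube nearest the MIC (1–2 dilutions below) with the same turbidity as the drug-free control. MICs were measured by agar dilution, with changes given as log2 steps.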

[2] = test system: Staphylococcus epidermidis; assay: Antibacterial activity against methicillin-susceptible coagulase-negative Staphylococcus epidermidis 057 after 10 passages by agar dilution method; assay type: functional
How it was run: (§2)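 Daily serial passage for up to 50 days at 35°C for 24 h in 1 ml MHB. […] Each transfer used 10 µl from the tube nearest the MIC (1–2 dilutions below) with the same turbidity as the drug-free control. […] MICs were measured by agar dilution, with changes given as log2 steps.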

[3] = test system: Staphylococcus epidermidis; assay: Antibacterial activity against methicillin-resistant coagulase-negative Staphylococcus epidermidis 197 after 50 passages by agar dilution method; assay type: functional; how it was run: as §1
[4] = test system: Staphylococcus epidermidis; assay: Antibacterial activity against methicillin-resistant, Linezolid non-susceptible coagulase-negative Staphylococcus epidermidis 345 after 50 passages by agar dilution method; assay type: functional; how it was run: as §1
[5] = test system: Staphylococcus aureus; assay: Antibacterial activity against methicillin-susceptible Staphylococcus aureus by agar dilution method; assay type: functional
How it was run: (§3)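 Agar dilution on Mueller-Hinton agar per CLSI guidelines. S. aureus ATCC 29213 and E. faecalis ATCC 29212 were run with each set, and test MICs were accepted only when the control strains fell within acceptable ranges.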

[6] = test system: Staphylococcus aureus; assay: Antibacterial activity against Tmp-susceptible Staphylococcus aureus by agar dilution method; assay type: functional
How it was run: (§4)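 MICs by agar dilution on Mueller-Hinton agar following CLSI guidelines. S. aureus ATCC 29213 and E. faecalis ATCC 29212 were run as quality controls with each set, and test-strain MICs were kept only if control MICs fell within acceptable ranges.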

[7] = test system: Staphylococcus aureus; assay: Antibacterial activity against Tmp-susceptible coagulase-negative Staphylococcus aureus by agar dilution method; assay type: functional; how it was run: as §4
[8] = test system: Staphylococcus aureus; assay: Antibacterial activity against methicillin-susceptible Staphylococcus aureus ATCC 29213 by broth macrodilution method; assay type: functional; details: ATCC29213
[9] = test system: Staphylococcus aureus; assay: Antibacterial activity against methicillin-susceptible Staphylococcus aureus 505 by broth macrodilution method; assay type: functional
[10] = test system: Staphylococcus aureus; assay: Antibacterial activity against methicillin-resistant Staphylococcus aureus ATCC 43300 by broth macrodilution method; assay type: functional; details: ATCC43300
[11] = test system: Staphylococcus aureus; assay: Antibacterial activity against methicillin-resistant Staphylococcus aureus 145 by broth macrodilution method; assay type: functional
[12] = test system: Staphylococcus aureus; assay: Antibacterial activity against methicillin-resistant Staphylococcus aureus 507 by broth macrodilution method; assay type: functional
[13] = test system: Staphylococcus aureus; assay: Antibacterial activity against vancomycin-resistant Staphylococcus aureus VRS1 by broth macrodilution method; assay type: functional
How it was run: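 Michigan VRSA strain, one of 12 staphylococci later used in time-kill studies. MIC was determined by broth macrodilution and reported in μg/ml.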

[14] = test system: Staphylococcus epidermidis; assay: Antibacterial activity against methicillin-susceptible coagulase-negative Staphylococcus epidermidis 051 by broth macrodilution method; assay type: functional
[15] = test system: Staphylococcus epidermidis; assay: Antibacterial activity against methicillin-susceptible coagulase-negative Staphylococcus epidermidis 057 by broth macrodilution method; assay type: functional
[16] = test system: Staphylococcus epidermidis; assay: Antibacterial activity against methicillin-resistant coagulase-negative Staphylococcus epidermidis 074 by broth macrodilution method; assay type: functional
[17] = test system: Staphylococcus epidermidis; assay: Antibacterial activity against methicillin-resistant coagulase-negative Staphylococcus epidermidis 197 by broth macrodilution method; assay type: functional
[18] = test system: Staphylococcus epidermidis; assay: Antibacterial activity against methicillin-resistant coagulase-negative Staphylococcus epidermidis 225 by broth macrodilution method; assay type: functional
[19] = test system: Staphylococcus epidermidis; assay: Antibacterial activity against methicillin-resistant coagulase-negative Staphylococcus epidermidis 345 by broth macrodilution method; assay type: functional
[20] = test system: Staphylococcus aureus; assay: Antibacterial activity against methicillin-susceptible Staphylococcus aureus ATCC 29213 after 50 passages by agar dilution method; assay type: functional; details: ATCC29213; how it was run: as §2
[21] = test system: Staphylococcus aureus; assay: Antibacterial activity against methicillin-susceptible, vancomycin-intermediate Staphylococcus aureus 505 by broth macrodilution method; assay type: functional
[22] = test system: Staphylococcus aureus; assay: Antibacterial activity against methicillin-resistant and vancomycin-resistant Staphylococcus aureus VRS1 by agar dilution method; assay type: functional; how it was run: as §3
[23] = test system: Staphylococcus epidermidis; assay: Antibacterial activity against methicillin-resistant, Linezolid non-susceptible coagulase-negative Staphylococcus epidermidis 345 by agar dilution method; assay type: functional
[24] = test system: Staphylococcus epidermidis; assay: Antibacterial activity against methicillin-resistant, vancomycin-intermediate coagulase-negative Staphylococcus epidermidis 225 by agar dilution method; assay type: functional; how it was run: as §3
[25] = test system: Staphylococcus aureus; assay: microbe, parasite or virus in culture; details: 505
[26] = test system: coagulase-negative staphylococci; assay: Antibacterial activity against Tmp-resistant coagulase-negative staphylococci by agar dilution method
[27] = test system: coagulase-negative staphylococci; assay: Antibacterial activity against Tmp-susceptible coagulase-negative staphylococci by agar dilution method
[28] = test system: coagulase-negative staphylococci; assay: Antibacterial activity against methicillin-resistant coagulase-negative staphylococci by agar dilution method
[29] = test system: coagulase-negative staphylococci; assay: Antibacterial activity against methicillin-susceptible coagulase-negative staphylococci by agar dilution method
[30] = test system: Staphylococcus aureus; assay: Antibacterial activity against methicillin-resistant and vancomycin-resistant Staphylococcus aureus VRS1 after 50 passages by agar dilution method; assay type: functional; how it was run: as §2
[31] = test system: Staphylococcus epidermidis; assay: Antibacterial activity against methicillin-susceptible coagulase-negative Staphylococcus epidermidis 057 after 50 passages by agar dilution method; assay type: functional; how it was run: as §1
[32] = test system: Staphylococcus epidermidis; assay: Antibacterial activity against methicillin-resistant, vancomycin-intermediate coagulase-negative Staphylococcus epidermidis 225 after 50 passages by agar dilution method; assay type: functional; how it was run: as §2
[33] = test system: Staphylococcus aureus; assay: Antibacterial activity against methicillin-resistant Staphylococcus aureus by agar dilution method; assay type: functional; how it was run: as §3
[34] = test system: Staphylococcus aureus; assay: Antibacterial activity against Tmp-resistant Staphylococcus aureus by agar dilution method; assay type: functional; how it was run: as §4
[35] = test system: Staphylococcus aureus; assay: Antibacterial activity against methicillin-susceptible, vancomycin-intermediate Staphylococcus aureus 505 after 50 passages by agar dilution method; assay type: functional; how it was run: as §2
[36] = test system: Staphylococcus aureus; assay: Antibacterial activity against methicillin-resistant Staphylococcus aureus ATCC 43300 after 50 passages by agar dilution method; assay type: functional; details: ATCC43300
How it was run: (§5)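 Serial passage under drug. Inoculum was ~1 × 10^6 CFU/ml from overnight MHA growth, in 1 ml MHB at 35°C for 24 h. Drug ranged from 4 log2 steps above to 3 log2 steps below the MIC. […] MIC change is given as log2 steps.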

[37] = test system: Staphylococcus aureus; assay: Antibacterial activity against methicillin-resistant Staphylococcus aureus 145 after 50 passages by agar dilution method; assay type: functional; how it was run: as §5

CCC[C@@H]1C[C@@H](C(=O)N[C@@H]([C@H]2O[C@H](SC)[C@H](O)[C@@H](O)[C@H]2O)[C@H](C)Cl)N(C)C1 [CLINDAMYCIN]
MIC [1]: 4 µg/mL (≈ 9.41 µM) | MIC [2]: > 128 µg/mL | MIC [3]: 2 µg/mL (≈ 4.71 µM) | MIC [4]: 4 µg/mL (≈ 9.41 µM) | MIC50 [5]: 0.125 µg/mL (≈ 0.294 µM) | MIC90 [5]: > 32 µg/mL | MIC50 [6]: > 32 µg/mL | MIC90 [6]: > 32 µg/mL | MIC [7]: ≤ 0.06 µg/mL | MIC [8]: 0.125 µg/mL (≈ 0.294 µM) | MIC [9]: 0.125 µg/mL (≈ 0.294 µM) | MIC [10]: > 32 µg/mL | MIC [11]: > 32 µg/mL | MIC [12]: 512 µg/mL (≈ 1200 µM) | MIC [13]: > 512 µg/mL | MIC [14]: 0.125 µg/mL (≈ 0.294 µM) | MIC [15]: 0.125 µg/mL (≈ 0.294 µM) | MIC [16]: 0.25 µg/mL (≈ 0.588 µM) | MIC [17]: 0.125 µg/mL (≈ 0.294 µM) | MIC [18]: > 128 µg/mL | MIC [19]: 1 µg/mL (≈ 2.35 µM) | MIC [20]: 32 µg/mL (≈ 75.3 µM) | MIC [21]: 0.125 µg/mL (≈ 0.294 µM) | MIC [22]: > 32 µg/mL | MIC [23]: 2 µg/mL (≈ 4.71 µM) | MIC [24]: > 32 µg/mL | MIC [25]: > 128 µg/mL | MIC50 [26]: 2 µg/mL (≈ 4.71 µM) | MIC50 [27]: 0.125 µg/mL (≈ 0.294 µM) | MIC90 [27]: > 32 µg/mL | MIC50 [28]: 0.25 µg/mL (≈ 0.588 µM) | MIC [29]: 0.125 µg/mL (≈ 0.294 µM) | MIC90 [29]: 0.125 µg/mL (≈ 0.294 µM)

CC(=O)NC[C@H]1CN(c2ccc(N3CCOCC3)c(F)c2)C(=O)O1 [LINEZOLID]
MIC [30]: 32 µg/mL (≈ 94.9 µM) | MIC [1]: 128 µg/mL (≈ 379 µM) | MIC [31]: 64 µg/mL (≈ 190 µM) | MIC [3]: 32 µg/mL (≈ 94.9 µM) | MIC [32]: 16 µg/mL (≈ 47.4 µM) | MIC [4]: 128 µg/mL (≈ 379 µM) | MIC50 [5]: 2 µg/mL (≈ 5.93 µM) | MIC90 [5]: 2 µg/mL (≈ 5.93 µM) | MIC50 [33]: 2 µg/mL (≈ 5.93 µM) | MIC90 [33]: 2 µg/mL (≈ 5.93 µM) | MIC50 [6]: 2 µg/mL (≈ 5.93 µM) | MIC90 [6]: 2 µg/mL (≈ 5.93 µM) | MIC [34]: 1 µg/mL (≈ 2.96 µM) | MIC50 [34]: 1 µg/mL (≈ 2.96 µM) | MIC90 [34]: 2 µg/mL (≈ 5.93 µM) | MIC [7]: 1 µg/mL (≈ 2.96 µM) | MIC [14]: 2 µg/mL (≈ 5.93 µM) | MIC [15]: 2 µg/mL (≈ 5.93 µM) | MIC [16]: 1 µg/mL (≈ 2.96 µM) | MIC [17]: 2 µg/mL (≈ 5.93 µM) | MIC [18]: 2 µg/mL (≈ 5.93 µM) | MIC [19]: 64 µg/mL (≈ 190 µM) | MIC [20]: 16 µg/mL (≈ 47.4 µM) | MIC [35]: 16 µg/mL (≈ 47.4 µM) | MIC [36]: 64 µg/mL (≈ 190 µM) | MIC [37]: 16 µg/mL (≈ 47.4 µM) | MIC [23]: 32 µg/mL (≈ 94.9 µM) | MIC [24]: 2 µg/mL (≈ 5.93 µM) | MIC50 [26]: 1 µg/mL (≈ 2.96 µM) | MIC90 [26]: 2 µg/mL (≈ 5.93 µM) | MIC50 [27]: 1 µg/mL (≈ 2.96 µM) | MIC90 [27]: 2 µg/mL (≈ 5.93 µM) | MIC50 [28]: 1 µg/mL (≈ 2.96 µM) | MIC90 [28]: 2 µg/mL (≈ 5.93 µM) | MIC [29]: 1 µg/mL (≈ 2.96 µM) | MIC90 [29]: 2 µg/mL (≈ 5.93 µM)
